Measured values published in ChEMBL document CHEMBL3856290, “Discovery of TAK-272: A Novel, Potent, and Orally Active Renin Inhibitor” (ACS Med Chem Lett, 2016).
Where a name gives a salt, the structure may show the parent alone. Calls of active or inactive are those of the source. The calls are words filed in the database; no cut-off is given here.

Experiments:
[1] = Oral bioavailability in non-fasted rat at 1 mg/kg administered through cassette dosing by LC/MS/MS analysis; type: ADME, organism-based; settings: in vivo
How it was run: (§1)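 Cassette dosing to non-fasted rats, either 0.1 mg/kg iv or 1 mg/kg po. Blood was sampled after dosing and spun to plasma. Plasma was deproteinized and centrifuged, and compound levels in the supernatant were measured by LC/MS/MS.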

[2] = Plasma clearance in non-fasted rat at 0.1 mg/kg, iv or 1 mg/kg, po administered through cassette dosing by LC/MS/MS analysis; type: ADME, organism-based; settings: in vivo; how it was run: as §1
Renin [3] = target: T1, Renin (Homo sapiens, UniProt P00797); test: Inhibition of recombinant human preprorenin expressed in human 293F cells using angiotensinogen as substrate preincubated for 10 mins followed by substrate addition measured after 30 mins by ELISA
T1 sequence (P00797 whole entry): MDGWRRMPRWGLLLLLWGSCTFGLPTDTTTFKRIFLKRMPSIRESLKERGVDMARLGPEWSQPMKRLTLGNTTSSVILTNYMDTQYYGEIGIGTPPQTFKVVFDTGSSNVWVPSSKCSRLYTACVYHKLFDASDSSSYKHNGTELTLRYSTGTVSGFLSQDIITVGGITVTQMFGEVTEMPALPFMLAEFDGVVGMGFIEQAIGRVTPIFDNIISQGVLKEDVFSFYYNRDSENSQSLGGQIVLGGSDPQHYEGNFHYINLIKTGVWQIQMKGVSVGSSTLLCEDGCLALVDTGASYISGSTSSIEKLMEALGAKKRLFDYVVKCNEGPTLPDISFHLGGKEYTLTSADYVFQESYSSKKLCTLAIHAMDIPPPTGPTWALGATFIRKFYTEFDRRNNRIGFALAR

Renin [4] = target: T1, Renin; test: Inhibition of renin in human plasma by radioimmunoassay; type: cell-free
[5] = AUC in non-fasted rat at 1 mg/kg, po administered through cassette dosing by LC/MS/MS analysis; type: ADME, organism-based; settings: in vivo; how it was run: as §1
Cathepsin D = Cathepsin D (Homo sapiens, UniProt P07339); test: Inhibition of cathepsin D (unknown origin)
Rattus norvegicus [6] = test: Antihypertensive activity in po dosed human angiotensinogen and renin double transgenic rat model assessed as reduction in systolic blood pressure after 5 to 24 hrs by tail-cuff method; type: functional, organism-based
How it was run: (§2)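 Male hAOPEN-hREN double transgenic rats, 5 weeks old. Drugs were dissolved in 0.5% methylcellulose and given orally; vehicle-dosed rats served as controls. Systolic pressure was read by tail-cuff before dosing and at 5 and 24 h after dosing.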

Rattus norvegicus [7] = test: Antihypertensive activity in human angiotensinogen and renin double transgenic rat model assessed as reduction in systolic blood pressure at 3 mg/kg, po after 5 hrs by tail-cuff method; type: functional, organism-based; how it was run: as §2
[8] = Inhibition of pepsin (unknown origin); parameters: species or system Homo sapiens
Rattus norvegicus [9] = test: Antihypertensive activity in human angiotensinogen and renin double transgenic rat model assessed as reduction in systolic blood pressure at 10 mg/kg, po after 24 hrs by tail-cuff method; type: functional, organism-based; how it was run: as §2
Rattus norvegicus [10] = test: Antihypertensive activity in human angiotensinogen and renin double transgenic rat model assessed as reduction in systolic blood pressure at 10 mg/kg, po after 5 hrs by tail-cuff method; type: functional, organism-based; how it was run: as §2
Rattus norvegicus [11] = test: Antihypertensive activity in human angiotensinogen and renin double transgenic rat model assessed as reduction in systolic blood pressure at 75 mg/kg, po after 24 hrs by tail-cuff method; type: functional, organism-based; how it was run: as §2
Rattus norvegicus [12] = test: Antihypertensive activity in human angiotensinogen and renin double transgenic rat model assessed as reduction in systolic blood pressure at 75 mg/kg, po after 5 hrs by tail-cuff method; type: functional, organism-based; how it was run: as §2

Sequence of Cathepsin D (P07339 65-162 limits assumed): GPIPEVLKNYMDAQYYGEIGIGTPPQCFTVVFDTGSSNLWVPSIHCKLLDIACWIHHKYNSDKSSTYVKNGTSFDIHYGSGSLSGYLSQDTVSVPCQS
Sequence of Cathepsin D (P07339 169-412 limits assumed): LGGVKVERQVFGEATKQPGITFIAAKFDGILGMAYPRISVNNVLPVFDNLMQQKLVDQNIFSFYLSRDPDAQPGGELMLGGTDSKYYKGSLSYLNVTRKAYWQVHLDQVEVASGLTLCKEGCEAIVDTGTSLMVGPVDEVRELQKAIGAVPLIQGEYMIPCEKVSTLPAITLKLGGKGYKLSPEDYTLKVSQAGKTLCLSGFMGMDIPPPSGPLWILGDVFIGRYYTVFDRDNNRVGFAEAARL

| IC50 (Renin [3]) | IC50 (Renin [4]) | SMILES | also measured |
| --- | --- | --- | --- |
| – | – | COCCCNc1nc(C(C)(C)C)ncc1C(=O)N(CC(C)C)[C@@H]1CNC[C@H](C(=O)N2CCOCC2)C1 | F [1]: < 1%; CL [2]: 92.32 mL/min/kg |
| 3.3 nM | 10 nM | COC(=O)[C@@H]1CNC[C@@H](N(CC(C)C)C(=O)c2cnc(C(C)(C)C)nc2NCc2ccco2)C1 (relative stereo) | – |
| 0.44 nM | 1.4 nM | COC(=O)[C@H]1CNC[C@@H](N(CC(C)C)C(=O)c2cnc(C(C)(C)C)nc2NCc2ccco2)C1 (racemic) | – |
| – | – | CCCCCCc1nc(C(C)(C)C)ncc1C(=O)N(CC(C)C)[C@@H]1CNC[C@H](C(=O)N2CCOCC2)C1 | F [1]: 5%; CL [2]: 40.12 mL/min/kg; AUC [5]: 20.9 ng·h/mL |
| 2.6 nM | 5.2 nM | COCCCNc1nc(C(C)(C)C)ncc1C(=O)N(CC(C)C)[C@@H]1CNC[C@H](C(=O)OC)C1 | – |
| – | – | COCCCCn1c(C(=O)N(CC(C)C)[C@@H]2CNC[C@H](C(=O)N3CCOCC3)C2)nc2ccccc21 [IMARIKIREN HYDROCHLORIDE] | IC50 (Cathepsin D): > 10000 nM; Activity (Rattus norvegicus [6]): Dose-dependent effect; Activity (Rattus norvegicus [7]): Active; IC50 [8]: > 10000 nM; Activity (Rattus norvegicus [9]): Active; Activity (Rattus norvegicus [10]): Active |
| 0.58 nM | 4.6 nM | CC(C)CN(C(=O)c1cnc(C(C)(C)C)nc1NCc1ccco1)[C@H]1CCCNC1 | – |
| 1.2 nM | > 10 nM | COC(=O)[C@@H]1CNC[C@H](N(CC(C)C)C(=O)c2cnc(C(C)(C)C)nc2NCc2ccco2)C1 | – |
| – | – | COCCCOc1cc(C[C@@H](C[C@H](N)[C@@H](O)C[C@H](C(=O)NCC(C)(C)C(N)=O)C(C)C)C(C)C)ccc1OC | Activity (Rattus norvegicus [11]): Active; Activity (Rattus norvegicus [12]): Active |
| 0.039 nM | 0.35 nM | COC(=O)[C@H]1CNC[C@@H](N(CC(C)C)C(=O)c2cnc(C(C)(C)C)nc2NCc2ccco2)C1 | – |
| 1.4 nM | 4.5 nM | COCCCNc1nc(C(C)(C)C)ncc1C(=O)N(CC(C)C)[C@@H]1CNC[C@H](C(N)=O)C1 | – |
